Measurements of several laboratories.
Protocols differ between the studies behind these lines.
Cell line: HeLa
Observed: cell growth or viability
Method: MTT

O=C(C=Cc1ccc(F)cc1)Nc1cc(-c2ccnc(N3CCC(O)CC3)c2)ccn1
inhibition (5 µM): 67.2%

C=C(COCc1ccc(F)cc1)[C@@H]1CC[C@@H](C)C[C@H]1OCc1ccc(F)cc1
inhibition (10 µM, 72 h): 32.8%

COC(=O)COc1c(Cc2cc(C(C)(C)CC(C)(C)C)cc(-n3nc4ccccc4n3)c2OCC(=O)OC)cc(C(C)(C)CC(C)(C)C)cc1-n1nc2ccccc2n1
GI50: 8.12 µM

COc1ccc(COC[C@@](O)(CNCc2ccccc2)[C@@H]2CC[C@@H](C)C[C@H]2OCc2ccc(OC)cc2)cc1
inhibition (30 µM, 72 h): 97.4%

Cc1cc(NC(=O)C=Cc2ccccc2)cc(-c2ccnc(N3CCOCC3)c2)c1
inhibition (5 µM): 16.2%

C=C(COCc1ccc(OC)cc1)[C@@H]1CC[C@@H](C)C[C@H]1OCc1ccc(OC)cc1
inhibition (30 µM, 72 h): 60.6%

Cc1cccc(/C=C/C(=O)Nc2cc(-c3ccnc(N4CCOCC4)c3)ccn2)c1
inhibition (5 µM): 72%

COc1ccc(COC[C@@](O)(CNCc2ccc(F)cc2)[C@@H]2CC[C@@H](C)C[C@H]2OCc2ccc(OC)cc2)cc1
inhibition (30 µM, 72 h): 99.1%

C[C@H](CCC(=O)O)[C@H]1CC[C@H]2[C@@H]3CC[C@@H]4C[C@H](O)CC[C@]4(C)[C@H]3CC[C@]12C
IC50 (72 h): 56 µM

O=C(Nc1cccc([N+](=O)[O-])c1)c1ccco1
IC50: 637 µM

O=C(CCc1ccccc1)Nc1cc(-c2ccnc(N3CCC(O)CC3)c2)ccn1
inhibition (5 µM): 82.9%

C[C@@H]1CC[C@@H]([C@@](C)(O)Cn2cnc3ccccc32)[C@H](OCc2ccccc2)C1
inhibition (30 µM, 72 h): 86.3%

O=C(C=Cc1ccccc1)Nc1cc(-c2ccnc(N3CCC(O)CC3)c2)ccn1
IC50 (72 h): 0.0741 µM

COc1cccc2c1C(=O)c1c(O)c3c(c(O)c1C2=O)C[C@@](O)(C(=O)CO)C[C@@H]3O[C@H]1C[C@H](N)[C@H](O)[C@H](C)O1
GI50: 4.21 µM

O=C(Nc1cccc([N+](=O)[O-])c1)c1cccs1
IC50: 282 µM

O=c1c(C=NNC(=S)Nc2ccccc2)coc2ccccc12
IC50 (48 h): 91.9 µM

O=C(C=Cc1ccccc1)Nc1cccc(-c2ccnc(N3CCC(CO)CC3)c2)c1
inhibition (5 µM): 73.1%

[NH2][Pt]([NH2])([Cl])[Cl]
IC50 (72 h): 6.8 µM
